Data as given in ChEMBL document CHEMBL1142961, “Novel selective inhibitors of the zinc plasmodial aminopeptidase PfA-M1 as potential antimalarial agents” (J Med Chem, 2007).
Converted amounts (≈) assume the structure as drawn.

What was measured:
[1] = target: T1, Aminopeptidase N (Sus scrofa) (UniProt P15145); experiment: Inhibition of pig kidney microsomal APN at 10 uM
T1 sequence (whole entry): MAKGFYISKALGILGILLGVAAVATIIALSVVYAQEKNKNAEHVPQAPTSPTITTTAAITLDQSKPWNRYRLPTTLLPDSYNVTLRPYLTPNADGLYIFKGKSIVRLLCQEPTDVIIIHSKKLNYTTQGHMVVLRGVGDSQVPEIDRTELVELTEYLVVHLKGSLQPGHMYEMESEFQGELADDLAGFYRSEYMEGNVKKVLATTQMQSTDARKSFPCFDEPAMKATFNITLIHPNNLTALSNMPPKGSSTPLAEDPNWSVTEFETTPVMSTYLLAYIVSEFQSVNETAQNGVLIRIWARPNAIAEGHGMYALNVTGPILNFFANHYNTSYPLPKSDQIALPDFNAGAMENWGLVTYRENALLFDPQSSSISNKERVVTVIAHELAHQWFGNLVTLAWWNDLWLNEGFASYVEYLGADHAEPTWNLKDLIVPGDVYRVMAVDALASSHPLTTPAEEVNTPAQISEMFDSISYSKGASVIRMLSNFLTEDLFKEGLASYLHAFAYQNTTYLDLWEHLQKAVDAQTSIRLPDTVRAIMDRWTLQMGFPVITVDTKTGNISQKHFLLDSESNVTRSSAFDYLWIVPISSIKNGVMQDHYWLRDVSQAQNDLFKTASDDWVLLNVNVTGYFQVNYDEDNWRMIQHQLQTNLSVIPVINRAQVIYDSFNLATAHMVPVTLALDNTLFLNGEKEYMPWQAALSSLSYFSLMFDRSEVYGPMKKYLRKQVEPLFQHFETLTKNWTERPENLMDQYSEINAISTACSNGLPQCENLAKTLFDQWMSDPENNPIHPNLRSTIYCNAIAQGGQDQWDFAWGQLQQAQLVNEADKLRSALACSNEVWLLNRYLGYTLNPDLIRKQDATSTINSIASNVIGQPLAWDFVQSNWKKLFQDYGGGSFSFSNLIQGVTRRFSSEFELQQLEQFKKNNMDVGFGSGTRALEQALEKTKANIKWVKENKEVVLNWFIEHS
Outline: (§1)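 Porcine kidney microsomal APN (ammonium sulfate suspension) diluted 600-fold in 25 mM Tris-HCl pH 7.4. Preincubated with inhibitor for 10 min at room temperature, then Leu-pNA added (0.3 mM stock). Hydrolysis followed at 405 nm at room temperature. Rates normalized to a no-inhibitor control. Single point at 10 µM; IC50 from concentration-velocity curves. Bestatin used as reference.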

Aminopeptidase N [2] = target: T2, Aminopeptidase N (Plasmodium falciparum FcB1/Columbia, UniProt O96935); experiment: Inhibition of Plasmodium falciparum FcB1 M1 aminopeptidase
T2 sequence (O96935 whole entry): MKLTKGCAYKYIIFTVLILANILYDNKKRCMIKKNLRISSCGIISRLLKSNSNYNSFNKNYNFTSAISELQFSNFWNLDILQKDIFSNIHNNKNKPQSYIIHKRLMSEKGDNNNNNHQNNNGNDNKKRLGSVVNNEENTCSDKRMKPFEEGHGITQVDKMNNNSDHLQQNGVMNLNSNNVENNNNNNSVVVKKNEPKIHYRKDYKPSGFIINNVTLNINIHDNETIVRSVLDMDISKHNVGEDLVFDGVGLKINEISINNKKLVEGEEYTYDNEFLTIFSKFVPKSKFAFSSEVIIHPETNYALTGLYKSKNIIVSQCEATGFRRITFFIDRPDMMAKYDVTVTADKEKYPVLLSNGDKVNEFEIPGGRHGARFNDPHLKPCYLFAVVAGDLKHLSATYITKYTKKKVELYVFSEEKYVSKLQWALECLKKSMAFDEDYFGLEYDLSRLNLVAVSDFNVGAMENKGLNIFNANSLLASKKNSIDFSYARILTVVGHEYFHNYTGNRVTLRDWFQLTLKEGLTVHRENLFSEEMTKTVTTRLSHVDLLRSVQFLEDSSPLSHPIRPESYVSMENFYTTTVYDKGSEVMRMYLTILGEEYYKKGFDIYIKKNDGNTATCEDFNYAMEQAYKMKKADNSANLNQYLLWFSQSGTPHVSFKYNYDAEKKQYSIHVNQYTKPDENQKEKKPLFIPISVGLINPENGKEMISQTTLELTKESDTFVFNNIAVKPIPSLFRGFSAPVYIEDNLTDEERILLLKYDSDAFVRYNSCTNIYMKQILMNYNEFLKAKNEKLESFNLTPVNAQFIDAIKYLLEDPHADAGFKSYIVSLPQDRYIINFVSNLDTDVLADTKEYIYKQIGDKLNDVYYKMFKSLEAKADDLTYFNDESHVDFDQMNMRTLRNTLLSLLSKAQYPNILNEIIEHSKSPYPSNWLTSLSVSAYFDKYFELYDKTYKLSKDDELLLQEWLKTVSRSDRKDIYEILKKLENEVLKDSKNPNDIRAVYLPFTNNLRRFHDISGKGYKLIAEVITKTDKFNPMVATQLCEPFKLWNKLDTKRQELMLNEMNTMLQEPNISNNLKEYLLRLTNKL
Outline: (§2)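 Native enzyme purified from P. falciparum FcB1, diluted 10-fold in 25 mM Tris-HCl pH 7.4. Preincubated with inhibitor for 10 min at room temperature, then Leu-pNA substrate added (0.3 mM stock, Km 0.099 mM). Kinetics followed at 405 nm at room temperature. Initial velocities normalized to a no-inhibitor control. Single-point screen at 10 µM; IC50 from velocity versus inhibitor concentration curves. Bestatin used as reference.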

[3] = target: T3, Aminopeptidase N (Plasmodium falciparum FcB1/Columbia) (UniProt O96935); experiment: Inhibition of Plasmodium falciparum FcB1 M1 aminopeptidase at 10 uM; outline: as §2
T3 sequence (whole entry): T2 sequence (O96935 whole entry)

Aminopeptidase N [4] = target: T4, Aminopeptidase N (Sus scrofa, UniProt P15145); experiment: Inhibition of pig kidney microsomal APN; outline: as §1
T4 sequence (P15145 whole entry): T1 sequence (whole entry)

Plasmodium falciparum [5] = experiment: Antimalarial activity against chloroquine-resistant Plasmodium falciparum FcB1; type: functional, organism-based
Outline: (§3)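 Asexual P. falciparum kept continuously on human erythrocytes; modified semiautomated microdilution method. Serially diluted drug added to asynchronous cultures (0.5% parasitemia, 1% final hematocrit) for 24 h at 37 °C, then [3H]hypoxanthine added per well. Growth inhibition from incorporated radioactivity relative to drug-free control on the same plate; IC50 from concentration-response curve, mean of three independent experiments.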

[6] = Stability in Zucker FA/FA rat plasma at 37degC; type: ADME, organism-based; details: read-out: Stability (converted)
Outline: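 Compound at 100 µM final in male Zucker FA/FA rat plasma, stirred at 37 °C. Samples taken from 0 to 96 h, acidified with 0.14 M phosphoric acid and spiked with internal standard. Extracted three times with AcOEt and quantified by LC-MS-MS (MRM). Half-life derived.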

[7] = Distribution coefficient, log D at pH 7.4; type: physicochemical; details: octanol/water
Outline: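 10 mM DMSO stock added to 1:1 octanol/PBS pH 7.4 and shaken for 2 h at room temperature. Phases separated and each quantified by LC-MS-MS. Log D taken as the log of the octanol/PBS concentration ratio from mass signals.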

[8] = Solubility at pH 7.4; type: physicochemical; details: buffer
Outline: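 10 mM DMSO stock diluted 50-fold into PBS pH 7.4 or MeOH. Shaken for 24 h at room temperature, centrifuged and filtered at 0.45 µm. Analysed by LC-MS-MS; solubility taken as the PBS/MeOH mass-signal area ratio.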

[9] = Selectivity ratio, IC50 for pig APN /IC50 for Plasmodium falciparum FcB1 M1
Outline: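 Ratio of IC50 values (APN/PfA-M1) from two parallel assays: native PfA-M1 purified from P. falciparum FcB1 (diluted 10-fold) and porcine kidney microsomal APN (diluted 600-fold), both in 25 mM Tris-HCl pH 7.4. Enzyme was preincubated 10 min at room temperature with inhibitor, then Leu-pNA added (0.3 mM solution). Kinetics were read at 405 nm, initial velocities normalized to no-inhibitor controls, and IC50 was taken from velocity–concentration plots.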

Plasmodium falciparum [10] = experiment: Antimalarial activity against chloroquine-sensitive Plasmodium falciparum F32; type: functional, organism-based; outline: as §3

SMILES	inhibition [1] [%]	IC50 (Aminopeptidase N [2]) [µM]	inhibition [3] [%]	IC50 (Aminopeptidase N [4]) [µM]	also measured
O=C(NO)C(Cc1ccccc1)C(=O)NCCCCc1ccccc1 (stereo unspecified)	81	0.046	94	> 10	
O=C(NO)/C(=C/c1ccccc1)C(=O)NCc1ccc(F)cc1		0.33		> 10	
O=C(NO)C(Cc1ccccc1)C(=O)NCc1cccc(-c2ccccc2)c1 (stereo unspecified)	90	1.17	71		
O=C(NO)C(Cc1ccccc1)C(=O)N1CCc2ccccc2C1 (stereo unspecified)	50	0.253	84		
O=C(NO)C(Cc1ccccc1)C(=O)N1CCN(Cc2ccccc2)CC1 (stereo unspecified)	21	1.76	75		
O=C(NO)/C(=C\c1ccccc1)C(=O)NCc1ccc(F)cc1		0.006		1.37	IC50 (Plasmodium falciparum [5]): 24 µM; half-life [6]: 22 h; logD [7]: 1.1; solubility [8]: 198 µM (≈ 62.2 µg/mL); Ratio IC50 [9]: 229; IC50 (Plasmodium falciparum [10]): 13 µM
CC(C)CC(C(=O)NO)C(=O)NCc1ccccc1 (stereo unspecified)	39	0.495	19		
CC(C)CC(C(=O)NO)C(=O)N1CCC(Cc2ccccc2)CC1 (stereo unspecified)	68	0.406	100		
O=C(NO)/C(=C\c1ccccc1)C(=O)NCCCCc1ccccc1		0.013		3.24	
O=C(NO)C(Cc1cccc(Oc2ccccc2)c1)C(=O)NCc1ccccc1 (stereo unspecified)	79	0.164	96	> 10	
CC(C)CC(C(=O)NO)C(=O)NCCCc1ccccc1 (stereo unspecified)	95	0.79	98		
O=C(NCCCCc1ccccc1)c1cc2ccccc2n(O)c1=O		> 10		> 10	
O=C(NO)C(Cc1ccccc1)C(=O)NCc1ccc(Cl)cc1 (stereo unspecified)	80	0.17	93		
O=C(NO)C(Cc1cccc(Oc2ccccc2)c1)C(=O)NCc1ccc(C(F)(F)F)cc1 (stereo unspecified)	84	0.231	102		
O=C(NO)C(Cc1ccccc1)C(=O)NCc1ccccc1 (stereo unspecified)	69	0.125	94		
CC(C)CC(C(=O)NO)C(=O)NCc1ccc(Cl)cc1 (stereo unspecified)	99	0.904	90		
O=C(NO)C(Cc1ccccc1)C(=O)N1CCC(Cc2ccccc2)CC1 (stereo unspecified)	34	0.206	92		
O=C(NO)C(Cc1ccccc1)C(=O)NC1Cc2ccccc2C1 (stereo unspecified)	61	1.93	26		
CC(C)CC(C(=O)NO)C(=O)NCc1ccc(F)cc1 (stereo unspecified)	92	3.9	85		
CC(C)CC(C(=O)NO)C(=O)NCc1cccc(Oc2ccccc2)c1 (stereo unspecified)	96	0.045	88		
O=C(NO)C(Cc1cccc(Oc2ccccc2)c1)C(=O)NCCCCc1ccccc1 (stereo unspecified)	84	0.225	96		
CC(C)CC(C(=O)NO)C(=O)NCCc1ccccc1 (stereo unspecified)	105	0.885	74		
CC(C)CC(C(=O)NO)C(=O)NCc1cccc2ccccc12 (stereo unspecified)		0.091		8.58	
O=C(NCc1ccc(F)cc1)c1cc2ccccc2n(O)c1=O		> 10		> 10	half-life [6]: > 48 h
O=C(NO)C(Cc1ccccc1)C(=O)NCc1cccc(Oc2ccccc2)c1 (stereo unspecified)	83	2.51	87		
O=C(NO)C(Cc1cccc(Oc2ccccc2)c1)C(=O)NCc1ccc(Cl)cc1 (stereo unspecified)	76	0.13	96	2.53	
Cc1ccccc1CNC(=O)C(Cc1ccccc1)C(=O)NO (stereo unspecified)	85	0.041	95	1.31	
